One experiment relates to B16. Put plainly: Antiproliferative activity against mouse B16 cells after 72 hrs by MTT assay. Particulars: B16, 72 h. The class given is functional, cell-based. The method in brief: (§1)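 Murine L1210 lymphoma and B16 melanoma cells in culture were given 72-h continuous exposure to compound, and viability was read by MTT assay. IC50 was taken as the readout.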
The test system of a further experiment is L1210. Put plainly: Antiproliferative activity against mouse L1210 cells after 72 hrs by MTT assay. Format: functional, cell-based. Particulars: L1210, 72 h. An outline of the steps: as §1

As usually defined, the IC50 is the concentration at which inhibition is half-maximal. On to `COc1cc(/C(=C/c2ccccc2)C(C)O)cc(OC)c1OC` (configuration not stated), for which the concentration for half-maximal inhibition (IC50) with B16 and with L1210 was more than 100 µM throughout.
Take `COc1cc(/C(=C/c2ccc(C)cc2)C(C)O)cc(OC)c1OC` (configuration not stated): the IC50 with B16 was more than 100 µM; in the experiment with L1210, 33.5 µM.
The matching figures for `COc1cc(/C(=C/c2ccc(Cl)cc2)C(C)O)cc(OC)c1OC` (configuration not stated): more than 100 µM and more than 100 µM.
The matching figures for `COc1cc(/C(=C/c2ccc(Br)cc2)C(C)O)cc(OC)c1OC` (configuration not stated): more than 100 µM and more than 100 µM.
The corresponding values for `COc1cc(/C(=C/c2ccc([N+](=O)[O-])cc2)C(C)O)cc(OC)c1OC` (configuration not stated) are more than 100 µM and more than 100 µM.
With `COc1ccc(/C=C(/c2cc(OC)c(OC)c(OC)c2)C(C)O)cc1` (configuration not stated), the 50% inhibitory concentration (IC50) was found to be 17.5 µM in the experiment on B16 and 3.9 µM in the experiment with L1210.

The values above are taken from ChEMBL document CHEMBL1759943, “Design and synthesis of novel enhanced water soluble hydroxyethyl analogs of combretastatin A-4” (Bioorg Med Chem Lett, 2011).
